Measured values as given in ChEMBL document CHEMBL4385637, “2-Aryladenine derivatives as a potent scaffold for A1, A3 and dual A1/A3 adenosine receptor antagonists: Synthesis and structure-activity relationships” (Bioorg Med Chem, 2019).

Tests used:
[1] = biological target: T1, Adenosine receptor A1 (Homo sapiens) (UniProt P30542); experiment: Displacement of [3H]DPCPX from human A1 receptor expressed in CHO-A1 cells at 10 uM incubated for 60 mins by scintillation counting method based radioligand competitive binding assay; format: cell-based
T1 sequence (whole entry): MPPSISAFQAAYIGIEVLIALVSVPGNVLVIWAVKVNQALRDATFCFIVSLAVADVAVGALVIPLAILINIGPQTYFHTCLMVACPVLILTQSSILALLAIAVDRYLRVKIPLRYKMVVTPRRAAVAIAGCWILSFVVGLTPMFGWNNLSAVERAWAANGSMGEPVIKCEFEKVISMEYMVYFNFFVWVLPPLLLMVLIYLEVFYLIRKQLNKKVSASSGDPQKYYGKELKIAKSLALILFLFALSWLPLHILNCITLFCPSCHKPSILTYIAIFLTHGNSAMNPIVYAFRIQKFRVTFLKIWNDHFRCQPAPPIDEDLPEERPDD
Method in brief: (§1)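 CHO-A1 membranes, 15 μg protein, in 20 mM Hepes, 100 mM NaCl, 10 mM MgCl2, 2 UI/ml adenosine deaminase, pH 7.4. Radioligand 2 nM [3H]DPCPX; nonspecific binding with 10 μM (R)-PIA. Incubated 25 °C for 60 min, filtered, counted, in duplicate. Screen at 10 μM; compounds >80% inhibition tested at 6 concentrations (10 nM–100 μM), Ki by Cheng-Prusoff.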

Adenosine receptor A2a [2] = biological target: T2, Adenosine receptor A2a (Homo sapiens, UniProt P29274); experiment: Displacement of [3H]ZM241385 from human A2A receptor expressed in HeLa-A2A cells at 10 uM incubated for 30 mins by scintillation counting method based radioligand competitive binding assay; format: cell-based
Method in brief: (§2)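 Uses HeLa-A2A membranes, 10 µg protein, buffer 50 mM Tris-HCl, 1 mM EDTA, 10 mM MgCl2, 2 UI/mL adenosine deaminase, pH 7.4. 3 nM [3H]ZM241385; nonspecific with 50 µM NECA. 30 min at 25 °C, GF/C filtration, duplicate wells. Screened at 10 μM; if >80% inhibition, 6 concentrations 10 nM–100 μM, Ki by Cheng-Prusoff.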

[3] = biological target: T3, Adenosine receptor A2b (Homo sapiens) (UniProt P29275); experiment: Displacement of [3H]DPCPX from human A2B receptor expressed in HEK-293-A2B cells at 10 uM incubated for 30 mins by scintillation counting method based radioligand competitive binding assay; format: cell-based
T3 sequence (whole entry): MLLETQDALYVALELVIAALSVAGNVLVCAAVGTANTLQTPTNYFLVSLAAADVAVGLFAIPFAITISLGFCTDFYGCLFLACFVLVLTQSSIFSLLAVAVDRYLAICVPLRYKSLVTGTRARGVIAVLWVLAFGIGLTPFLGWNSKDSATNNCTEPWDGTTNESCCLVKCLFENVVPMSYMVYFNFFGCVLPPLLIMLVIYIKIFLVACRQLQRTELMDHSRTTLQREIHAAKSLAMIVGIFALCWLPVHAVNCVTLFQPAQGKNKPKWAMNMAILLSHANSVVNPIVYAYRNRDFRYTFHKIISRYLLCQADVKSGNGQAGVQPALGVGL
Method in brief: (§3)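 HEK-293-A2B membranes, 18 μg protein, in 50 mM Tris-HCl, 1 mM EDTA, 10 mM MgCl2, 0.1 mM benzamidine, 10 µg/mL bacitracin, 2 UI/mL adenosine deaminase, pH 6.5. Tracer 35 nM [3H]DPCPX; 400 μM NECA defines nonspecific binding. 25 °C for 30 min, GF/C filtration, duplicates. Single-point 10 μM screen, then 6-point curves (10 nM–100 μM), Cheng-Prusoff Ki.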

[4] = biological target: T4, Adenosine receptor A3 (Homo sapiens) (UniProt P0DMS8); experiment: Displacement of [3H]NECA from human A3 receptor expressed in HeLa-A3 cells at 10 uM incubated for 180 mins by scintillation counting method based radioligand competitive binding assay; format: cell-based
T4 sequence (whole entry): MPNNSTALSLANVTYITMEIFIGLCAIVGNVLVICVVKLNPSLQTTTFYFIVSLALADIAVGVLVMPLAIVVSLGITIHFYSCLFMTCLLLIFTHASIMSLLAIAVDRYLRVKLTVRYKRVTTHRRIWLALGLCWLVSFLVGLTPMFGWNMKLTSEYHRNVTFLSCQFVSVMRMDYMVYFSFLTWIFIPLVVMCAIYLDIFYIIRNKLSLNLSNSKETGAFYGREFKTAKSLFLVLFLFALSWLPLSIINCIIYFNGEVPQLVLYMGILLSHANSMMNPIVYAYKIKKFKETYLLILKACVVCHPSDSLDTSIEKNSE
Method in brief: (§4)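 Membranes of HeLa-A3 cells (90 μg protein) in 50 mM Tris-HCl, 1 mM EDTA, 5 mM MgCl2, 2 UI/mL adenosine deaminase, pH 7.4, with 30 nM [3H]NECA. Nonspecific: 100 μM (R)-PIA. 180 min at 25 °C, GF/B filtration, triplicates, scintillation counting. 10 μM single-point inhibition; >80% actives run at 6 concentrations (10 nM–100 μM), pKi via Cheng-Prusoff.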

Adenosine receptor A1 = biological target: T5, Adenosine receptor A1 (Homo sapiens, UniProt P30542); experiment: Displacement of [3H]DPCPX from human A1 receptor expressed in CHO-A1 cells incubated for 60 mins by scintillation counting method based radioligand competitive binding assay; format: cell-based; method in brief: as §1
T5 sequence (P30542 whole entry): T1 sequence (whole entry)

Adenosine receptor A3 = biological target: T6, Adenosine receptor A3 (Homo sapiens, UniProt P0DMS8); experiment: Displacement of [3H]NECA from human A3 receptor expressed in HeLa-A3 cells incubated for 180 mins by scintillation counting method based radioligand competitive binding assay; format: cell-based; method in brief: as §4
T6 sequence (P0DMS8 whole entry): T4 sequence (whole entry)

Adenosine receptor A2b = biological target: T7, Adenosine receptor A2b (Homo sapiens, UniProt P29275); experiment: Displacement of [3H]DPCPX from human A2B receptor expressed in HEK-293-A2B cells incubated for 30 mins by scintillation counting method based radioligand competitive binding assay; format: cell-based; method in brief: as §3
T7 sequence (P29275 whole entry): T3 sequence (whole entry)

[5] = biological target: T1, Adenosine receptor A1 (Homo sapiens); experiment: Antagonist activity at human A1 receptor in CHO-A1 cells assessed as reduction in NECA-induced inhibition of forskolin-stimulated cAMP accumulation preincubated for 15 mins followed by NECA addition and further incubated for 15 mins by ELISA; format: functional, cell-based
Method in brief: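 CHO-A1 cells stably expressing receptor, grown with dialyzed FBS, washed in F-12 medium with 25 mM HEPES pH 7.4 and 20 μM rolipram. Test compound preincubated 15 min, then NECA (0.1 nM–1 mM) plus 3 μM forskolin added for 15 min. cAMP measured by enzyme immunoassay with TMB readout. pKB derived from antagonist curve against NECA effect.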

Adenosine receptor A2a [6] = biological target: T2, Adenosine receptor A2a; experiment: Displacement of [3H]ZM241385 from human A2A receptor expressed in HeLa-A2A cells incubated for 30 mins by scintillation counting method based radioligand competitive binding assay; format: cell-based; method in brief: as §2
[7] = biological target: T4, Adenosine receptor A3 (Homo sapiens); experiment: Antagonist activity at human A3 receptor in CHO-A3 cells assessed as reduction in NECA-induced inhibition of forskolin-stimulated cAMP accumulation preincubated for 15 mins followed by NECA addition and further incubated for 15 mins by ELISA; format: functional, cell-based
Method in brief: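 CHO cells expressing human A3, washed in DMEM F-12 with 25 mM HEPES pH 7.4 and 30 μM rolipram. Compound preincubated 15 min, then NECA (0.1 nM–1 mM) and 10 μM forskolin added for 15 min. cAMP quantified by enzyme immunoassay. Antagonist curves run against 0.1 μM NECA, duplicates. pKB calculated from IC50, agonist level, A50 and Hill slope.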

T2 sequence (P29274 whole entry): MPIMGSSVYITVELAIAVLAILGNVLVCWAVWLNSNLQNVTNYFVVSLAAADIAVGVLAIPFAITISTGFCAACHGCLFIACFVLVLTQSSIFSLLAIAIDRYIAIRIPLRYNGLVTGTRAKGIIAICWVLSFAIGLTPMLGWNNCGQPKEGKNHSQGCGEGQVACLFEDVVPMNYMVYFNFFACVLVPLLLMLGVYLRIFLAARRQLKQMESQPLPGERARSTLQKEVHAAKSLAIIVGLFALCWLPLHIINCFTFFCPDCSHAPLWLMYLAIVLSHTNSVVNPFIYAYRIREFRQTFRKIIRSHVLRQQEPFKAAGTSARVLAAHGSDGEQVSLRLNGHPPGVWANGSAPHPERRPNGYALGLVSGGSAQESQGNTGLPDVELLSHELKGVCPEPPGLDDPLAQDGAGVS

| SMILES | inhibition [1] [%] | inhibition (Adenosine receptor A2a [2]) [%] | inhibition [3] [%] | inhibition [4] [%] | Ki (Adenosine receptor A1) [nM] | Ki (Adenosine receptor A3) [nM] | Ki (Adenosine receptor A2b) [nM] | pKb [5] | Ki (Adenosine receptor A2a [6]) [nM] | pKb [7] |
| --- | --- | --- | --- | --- | --- | --- | --- | --- | --- | --- |
| Cn1cnc2c(N3CCCCC3)nc(-c3cccc(O)c3)nc21 | 78.5 | 54.8 | 29.3 | 49.1 |  |  |  |  |  |  |
| CN1CCN(c2nc(-c3cc(Cl)ccc3Cl)nc3[nH]cnc23)CC1 | > 80 | 9.1 | 13 | > 80 | 2510 | 251 |  |  |  |  |
| CN1CCN(c2ncnc3[nH]cnc23)CC1 | 9.2 | 19.1 | 14 | 26.9 |  |  |  |  |  |  |
| Clc1cccc(-c2nc(N3CCCCC3)c3nc[nH]c3n2)c1 | > 80 | 43.5 | > 80 | > 80 | 50.1 | 39.8 | 1000 |  |  |  |
| Clc1ccc(Cl)c(-c2nc(N3CCCCC3)c3nc[nH]c3n2)c1 | 1.4 | 21 | 12.1 | > 80 |  | 200 |  |  |  |  |
| CN1CCN(c2nc(-c3ccccc3O)nc3c2ncn3C)CC1 | > 80 | 59.6 | 36 | 15.3 | 631 |  |  |  |  |  |
| CN1CCN(c2nc(-c3ccc(Cl)c(Cl)c3)nc3c2ncn3C)CC1 | 65.2 | 25 | 28.3 | 35.3 |  |  |  |  |  |  |
| Cn1cnc2c(N3CCCCC3)nc(-c3ccccc3Cl)nc21 | 35.2 | 36.4 | 32.7 | 2.1 |  |  |  |  |  |  |
| Clc1ccc(-c2nc(N3CCCCC3)c3nc[nH]c3n2)cc1Cl | 24.1 | 7 | 0.7 | > 80 |  | 79.4 |  |  |  |  |
| Cn1cnc2c(N3CCCCC3)nc(-c3cccc(Cl)c3)nc21 | 22.4 | 17 | 24.2 | 6.1 |  |  |  |  |  |  |
| CN1CCN(c2nc(-c3cccc(O)c3)nc3[nH]cnc23)CC1 | > 80 | 1 | 27 | > 80 | 158 | 501 |  |  |  |  |
| CN1CCN(c2nc(-c3cccc(Cl)c3)nc3[nH]cnc23)CC1 | > 80 | 52.7 | 29.9 | > 80 | 79.4 | 100 |  |  |  |  |
| CN1CCN(c2nc(-c3cccc(Cl)c3)nc3c2ncn3C)CC1 | 45.7 | 21 | 19.2 | 38.3 |  |  |  |  |  |  |
| Cn1cnc2c(N3CCCCC3)nc(-c3cc(Cl)ccc3Cl)nc21 | 13.2 | 2.4 | 31 | 5.4 |  |  |  |  |  |  |
| Oc1cccc(-c2nc(N3CCCCC3)c3nc[nH]c3n2)c1 | > 80 | > 80 | > 80 | > 80 | 10 | 63.1 | 158 | 7.9 | 316 |  |
| CN1CCN(c2nc(-c3ccc(Cl)c(Cl)c3)nc3[nH]cnc23)CC1 | > 80 | 12 | 24.1 | > 80 | 631 | 39.8 |  |  |  |  |
| CN1CCN(c2nc(-c3ccc(O)cc3)nc3[nH]cnc23)CC1 | > 80 | 37 | 53 | 48 | 398 |  |  |  |  |  |
| Oc1ccc(-c2nc(N3CCCCC3)c3nc[nH]c3n2)cc1 | > 80 | > 80 | > 80 | > 80 | 10 | 39.8 | 79.4 |  | 100 |  |
| CN1CCN(c2nc(-c3ccc(Cl)c(C(F)(F)F)c3)nc3[nH]cnc23)CC1 | 52.4 | 32 | 25.1 | > 80 |  | 794 |  |  |  |  |
| CN1CCN(c2nc(-c3cccc(O)c3)nc3c2ncn3C)CC1 | 27.1 | 4.2 | 47.8 | 63.8 |  |  |  |  |  |  |
| Clc1ccc(-c2nc(N3CCCCC3)c3nc[nH]c3n2)cc1 | > 80 | > 80 | 1.4 | > 80 | 126 | 7.94 |  |  | 3160 | 8.2 |
| Cn1cnc2c(N3CCCCC3)nc(-c3cccc(O)c3O)nc21 | 17.2 | 24.1 | 26 | 33.7 |  |  |  |  |  |  |
| CN1CCN(c2nc(-c3ccc(Cl)cc3)nc3[nH]cnc23)CC1 | > 80 | 15.9 | 6.2 | > 80 | 398 | 39.8 |  |  |  |  |
| Cn1cnc2c(N3CCCCC3)nc(-c3ccccc3O)nc21 | 50.5 | 74.8 | 30.2 | 20 |  |  |  |  |  |  |
